These results are taken from ChEMBL document CHEMBL1152865, “Synthesis and antimycobacterial activities of novel 6-nitroquinolone-3-carboxylic acids” (Eur J Med Chem, 2009).

In brackets after ≈: the same amount, converted by molar mass.

The assay relates to Mycobacterium tuberculosis. As to the kind of experiment: Antibacterial activity against multidrug-resistant Mycobacterium tuberculosis by agar dilution method. It counts as functional. The procedure, abridged:
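Agar dilution in Middlebrook 7H11 agar supplemented with OADC, following an approach similar to NCCLS guidance. MIC determined in duplicate.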
Take `CN1CCN(c2cc3c(cc2[N+](=O)[O-])c(=O)c(C(=O)O)cn3C2CC2)CC1c1ccccc1` (stereo not given): the minimum inhibitory concentration (MIC) was found to be 0.2 µM (≈ 0.0897 µg/mL).
As for `Cc1onc(-c2c(F)cccc2F)c1C(=O)N1CCN(c2cc3c(cc2[N+](=O)[O-])c(=O)c(C(=O)O)cn3C2CC2)CC1`, the figure is 2.69 µM (≈ 1.56 µg/mL); as for `NNC(=O)c1ccncc1` [ISONIAZID], 45.6 µM (≈ 6.25 µg/mL); as for `CC(C)(C)n1cc(C(=O)O)c(=O)c2cc([N+](=O)[O-])c(N3CCN(Cc4ccc5c(c4)OCO5)CC3)cc21`, 1.53 µM (≈ 0.778 µg/mL).
For `O=C(O)c1cn(-c2ccc(F)cc2)c2cc(N3CCN(C(=O)C4COc5ccccc5O4)CC3)c([N+](=O)[O-])cc2c1=O` (stereo not given) the value was 0.68 µM (≈ 0.391 µg/mL); for `CC(C)(C)NC(=O)C1c2ccccc2CCN1c1cc2c(cc1[N+](=O)[O-])c(=O)c(C(=O)O)cn2C1CC1` (stereo not given), 1.55 µM (≈ 0.782 µg/mL); for `O=C(O)c1cn(C2CC2)c2cc(N3CCN(C(=O)C4COc5ccccc5O4)CC3)c([N+](=O)[O-])cc2c1=O` (stereo not given), 6.01 µM (≈ 3.13 µg/mL).
As for `O=C(O)c1cn(C2CC2)c2cc(N3CCC(n4c(=O)[nH]c5cc(Cl)ccc54)CC3)c([N+](=O)[O-])cc2c1=O`, the figure is 2.97 µM (≈ 1.56 µg/mL); as for `O=C(O)c1cn(C2CC2)c2cc(N3CCC4(CC3)OCCO4)c([N+](=O)[O-])cc2c1=O`, 1.88 µM (≈ 0.781 µg/mL); as for `O=C(O)c1cn(C2CC2)c2cc(N3CCC(N4CCCCC4)CC3)c([N+](=O)[O-])cc2c1=O`, 0.43 µM (≈ 0.189 µg/mL).
`COc1c(N2CCNC(C)C2)c(F)cc2c(=O)c(C(=O)O)cn(C3CC3)c12` (stereo not given) [GATIFLOXACIN] returned an MIC of 8.34 µM (≈ 3.13 µg/mL).
For `O=C(O)c1cn(C2CC2)c2cc(N3CCN(C(=O)c4ccco4)CC3)c([N+](=O)[O-])cc2c1=O` the value was 0.34 µM (≈ 0.154 µg/mL); for `O=C(O)c1cn2c(n1)CN(c1cc3c(cc1[N+](=O)[O-])c(=O)c(C(=O)O)cn3C1CC1)CC2`, 0.43 µM (≈ 0.189 µg/mL); for `O=C(O)c1cn(C2CC2)c2cc(N3CCC(O)(c4ccc(Cl)cc4)CC3)c([N+](=O)[O-])cc2c1=O`, 0.39 µM (≈ 0.189 µg/mL).
For `CCN(CC)C(=O)C1CCCN(c2cc3c(cc2[N+](=O)[O-])c(=O)c(C(=O)O)cn3C2CC2)C1` (stereo not given) the value was 3.42 µM (≈ 1.56 µg/mL).
The compound `O=C(O)c1cn(-c2ccc(F)cc2)c2cc(N3CCN(Cc4ccc5c(c4)OCO5)CC3)c([N+](=O)[O-])cc2c1=O` yielded an MIC of 0.71 µM (≈ 0.388 µg/mL). This MIC lies about 4.8-fold lower than the previous one.
As for `CC1CN(c2cc3c(cc2[N+](=O)[O-])c(=O)c(C(=O)O)cn3C2CC2)CC(C)O1` (stereo not given), the figure is 4.03 µM (≈ 1.56 µg/mL); as for `CC1CN(c2cc3c(cc2[N+](=O)[O-])c(=O)c(C(=O)O)cn3-c2ccc(F)cc2)CC(C)O1` (stereo not given), 1.77 µM (≈ 0.781 µg/mL).
For `O=C(O)c1cn(C2CC2)c2cc(N3CCN(Cc4ccc5c(c4)OCO5)CC3)c([N+](=O)[O-])cc2c1=O`, the MIC amounted to 0.16 µM (≈ 0.0788 µg/mL).
As for `Cc1onc(-c2c(F)cccc2F)c1C(=O)N1CCN(c2cc3c(cc2[N+](=O)[O-])c(=O)c(C(=O)O)cn3C(C)(C)C)CC1`, the figure is 0.65 µM (≈ 0.387 µg/mL).
